Measurements reported in publication PMC2911241 (Letters in drug design & discovery, 2010).
Read-outs that look alike come from different tables or passages of the source.

Tests used:
tubulin = assay: Inhibition of [3H]colchicine binding to tubulin; details: tubulin, colchicine and tested compound at 1, 5 and 1 μM
Outline: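 Purified tubulin incubated with [3H]colchicine and test compound for 10 min at 37 °C. Read-out is percent inhibition of radiolabelled colchicine binding. Combretastatin A-4 served as reference at 1 μM.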

K562 cells = assay: Cell cycle analysis by flow cytometry; assay type: cell-based, human; details: for Cell cycle percentage G0/G1 / Cell cycle percentage G2/M / Cell cycle percentage S: K562 cells treated at the IC50, calculated using living cells, mean ± SE; for Effect on cell cycle distribution (in words): K562 cells, each compound at the IC50 value
Outline: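 K562 cells grown in RPMI 1640 with 10% FCS, 2 mM L-glutamine, penicillin (100 U/ml) and streptomycin (100 μg/ml) at 37 °C under 5% CO2, then exposed to test compound. Cells washed once in ice-cold PBS and resuspended at 1×10^6/mL in hypotonic propidium iodide (50 μg/mL, 0.1% sodium citrate, 0.03% NP-40) for 30 min. Single-parameter flow cytometry DNA histograms; phase percentages from living cells; hypodiploid peak scored as apoptotic.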

[1] = test system: human chronic myelogenous K562 leukemia cells; assay: Cell proliferation analysis, K562 cells; assay type: cell-based; details: Homo sapiens
Outline: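 K562 cells grown in RPMI 1640 with 10% FCS, 2 mM L-glutamine, […] and penicillin/streptomycin at 37°C, 5% CO2. DMSO stocks (1 mg/mL) diluted in medium. Cells (1×10^4/well) exposed to increasing concentrations for 24 h at 37°C, then counted electronically. IC50 is 50% growth inhibition vs untreated controls. Duplicate cultures per concentration, repeated experiments, mean ± SE.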

[2] = K562, 24 h, read-out: IC50 K562
[3] = K562, read-out: IC50 (nM) in Table 3

| SMILES | Colchicine binding % ±SD (inhibition of [3H]colchicine binding) (tubulin) [%] | Cell cycle percentage G0/G1 (K562 cells) [%] | Cell cycle percentage G2/M (K562 cells) [%] | Cell cycle percentage S (K562 cells) [%] | Effect on cell cycle distribution (in words) (K562 cells) | IC50 [1, 2] [nM] | IC50 [1, 3] [nM] |
| --- | --- | --- | --- | --- | --- | --- | --- |
| COc1ccc2c(NC(=O)CCl)c(C(=O)c3cc(OC)c(OC)c(OC)c3)oc2c1 [Compound 3j, 2-Chloro-N-[6-methoxy-2-(3,4,5-trimethoxybenzoyl)-1-benzofuran-3-yl]acetamide] | 47±5 | 23±4 | 33±5 | 44±7 | caused cells to accumulate in late S phase | 30 ± 20 | 400 |
| COc1ccc2c(NC(=O)CI)c(C(=O)c3cc(OC)c(OC)c(OC)c3)oc2c1 [Compound 3l, 2-Iodo-N-[6-methoxy-2-(3,4,5-trimethoxybenzoyl)-1-benzofuran-3-yl]acetamide] | 54±1 | 23±3 | 21±3 | 56±4 | caused an increase in the percentage of cells in S phase | 64 ± 20 | 115 |
| COc1ccc2c(NC(C)=O)c(C(=O)c3cc(OC)c(OC)c(OC)c3)oc2c1 [Compound 3i, N-[6-Methoxy-2-(3,4,5-trimethoxybenzoyl)-1-benzofuran-3-yl]acetamide] | 51±7 | 27±5 | 37±6 | 36±8 | – | 27 ± 10 | 85 |
| COc1ccc2c(NC(=O)CBr)c(C(=O)c3cc(OC)c(OC)c(OC)c3)oc2c1 [Compound 3k, 2-Bromo-N-[6-methoxy-2-(3,4,5-trimethoxybenzoyl)-1-benzofuran-3-yl]acetamide] | 49±2 | 6±1 | 67±8 | 27±4 | – | 180 ± 30 | 212 |
